These results are taken from ChEMBL document CHEMBL1130594, “Thalidomide analogs and PDE4 inhibition” (Bioorg Med Chem Lett, 1998).

Test [1] deals with T1, Phosphodiesterase 4 (Homo sapiens, UniProt P27815+Q08499+Q07343+Q08493). As to the kind of experiment: Inhibition of phosphodiesterase 4 from U937 cells. To be noted: u-937. It is filed as cell-based.
Test [2] concerns PBMC. As to the kind of experiment: Inhibition of LPS stimulated Tumor Necrosis Factor-alpha (TNF-alpha) release by human PBMC, cytotoxic at 10 and 100 uM. It is filed as functional, cell-based.
Test [3] deals with PBMC. As to the kind of experiment: (§1) Inhibition of LPS stimulated Tumor Necrosis Factor-alpha (TNF-alpha) release by human PBMC. It is filed as functional, cell-based.
Test [4] has as its target T1, Phosphodiesterase 4. In words: Inhibition of PDE4 enzyme from U937 cells. Type of test: cell-based. To be noted: u-937. Put shortly:
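Crude PDE4 from U937 cells: lysate supernatant run on Sephacryl S-200, rolipram-sensitive fractions pooled. Assay in 50 mM Tris-HCl pH 7.5, 5 mM MgCl2, 1 µM cAMP (1% 3H-cAMP), varying inhibitor, <15% substrate consumed; 30 °C, 30 min. Boiled, snake-venom treated, AG1-X8 resin, aqueous phase counted. Duplicates, % of control; IC50 by variable-slope nonlinear regression, three independent experiments.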

The subject of test [5] is PBMC. The test is described as §1.

Consider `COC(=O)CC(c1ccc(OC)c(OC)c1)N1C(=O)c2c(F)c(F)c(F)c(F)c2C1=O` (configuration not stated), for which the IC50 – broadly, the concentration needed to halve the response being measured – on Phosphodiesterase 4 [1] was 4700 nM; with PBMC [2], 260 nM.

For the molecule `CCOc1cc(C(CC#N)N2C(=O)c3ccccc3C2=O)ccc1OC` (configuration not stated), the IC50 in the test with PBMC [3] stood at 120 nM; against Phosphodiesterase 4 [4], 130 nM.

For `COc1ccc(C(CC#N)N2C(=O)c3ccccc3C2=O)cc1OC` (configuration not stated), the half-inhibitory concentration (IC50) with PBMC [3] worked out at 1700 nM; against Phosphodiesterase 4 [4], 1300 nM.

In the case of `COc1ccc(C(CC#N)N2C(=O)c3ccccc3C2=O)cc1OC1CCCC1` (configuration not stated), the results for the IC50 with PBMC [3] and against Phosphodiesterase 4 [4] were 1600 nM and 350 nM, respectively.

`CCOc1cc(C(CC(N)=O)N2C(=O)c3ccccc3C2=O)ccc1OC` (configuration not stated): the IC50 was determined as 2700 nM in the test on PBMC [3] and 2000 nM at Phosphodiesterase 4 [4].

As for `CCOc1cc(C(CC(=O)OC)N2C(=O)c3ccccc3C2=O)ccc1OC` (configuration not stated), the results for the IC50 in the test with PBMC [3] and against Phosphodiesterase 4 [4] were 700 nM and 230 nM, respectively.

As for `COC(=O)CC(c1ccc(OC)c(OC)c1)N1C(=O)c2ccccc2C1=O` (configuration not stated), the IC50 in the test with PBMC [3] was found to be 2900 nM; at Phosphodiesterase 4 [4], 2500 nM.

With `CCOc1cc(C(CC(=O)OC)N2C(=O)c3c(F)c(F)c(F)c(F)c3C2=O)ccc1OC` (configuration not stated), the 50% inhibitory concentration (IC50) against Phosphodiesterase 4 [1] worked out at 2200 nM; in the test with PBMC [2], 380 nM.

As for `COc1ccc(C(CC(N)=O)N2C(=O)c3ccccc3C2=O)cc1OC` (configuration not stated), the IC50 in the test on PBMC [3] came out at 13000 nM; against Phosphodiesterase 4 [4], 9400 nM.

For `COC(=O)CC(c1ccc(OC)c(OC2CCCC2)c1)N1C(=O)c2ccccc2C1=O` (configuration not stated), the IC50 in the test with PBMC [3] stood at 1600 nM; against Phosphodiesterase 4 [4] it was 1700 nM.

With `COC(=O)CC(c1ccc(OC)c(OC2CC3CCC2C3)c1)N1C(=O)c2ccccc2C1=O` (configuration not stated), the values for the IC50 with PBMC [3] and against Phosphodiesterase 4 [4] were 2400 nM and 740 nM, respectively.

With `COc1ccc(C(CC(N)=O)N2C(=O)c3ccccc3C2=O)cc1OC1CCCC1` (configuration not stated) [CDC-801], the IC50 with PBMC [3] is 2500 nM; against Phosphodiesterase 4 [4], 1100 nM.

Take `COc1ccc(C2CNC(=O)C2)cc1OC1CCCC1` (configuration not stated) [ROLIPRAM]: the half-inhibitory concentration (IC50) with PBMC [5] was 150 nM.

`O=C1CCC(N2C(=O)c3ccccc3C2=O)C(=O)N1` (configuration not stated) [THALIDOMIDE]: the IC50 in the test with PBMC [3] was about 200000 nM; against Phosphodiesterase 4 [4] it was over 500000 nM.
